Tests used:
Rattus norvegicus [1] = species: Rattus norvegicus; experiment: Inhibition of carbachol-induced release of alpha-amylase from pancreatic acini from rat was determined; type: functional; settings: read-out: I50
Method in brief: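 Dispersed acini from male Sprague–Dawley rat pancreas (collagenase 0.8 mg/mL, three incubations), in DMEM with 0.2% albumin, 0.01% trypsin inhibitor, 0.09% theophylline under O2; viability >99%. Incubated with graded antagonist plus 10⁻⁵ M carbachol; secreted α-amylase by Phadebas assay; I50 by curve fitting.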

Rattus norvegicus [2] = species: Rattus norvegicus; experiment: Compound was tested for decrease in rate of lever pressing by rat; type: functional
Method in brief: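 Male Sprague–Dawley rats (350 g) lever-pressing for food on a 10-response schedule; sessions 30 min or 50 food presentations. Drug given intraperitoneally 30 min before session; saline controls. Mean ± SEM of single or duplicate determinations in four to six rats; I50 in mol/kg for rate decrease.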

Cavia porcellus = species: Cavia porcellus; experiment: Antimuscarinic activity was assayed for its ability to block the acetyl-choline induced contraction of the guinea pig ileum; type: functional
[3] = biological target: Muscarinic acetylcholine receptor; experiment: Inhibit the binding of [N-mnethyl-3H]-scopolamine [3H]-NMS) to Muscarinic acetylcholine receptor of human IRM-30 neuroblastoma cells

Question: For CCN(CC)CCOC(=O)C(O)(c1ccccc1)c1ccccc1 [BENACTYZINE], which IC50 (Rattus norvegicus [1]) is on record?
Answer: 30 nM

Question: Which IC50 (Rattus norvegicus [1]) does the source give for CN1[C@@H]2CC[C@H]1C[C@@H](OC(=O)C(CO)c1ccccc1)C2 (stereo partly drawn) [ATROPINE] here?
Answer: 51 nM

Question: And the I50 (Rattus norvegicus [2])?
Answer: 2.3e-05 M/kg

Question: What about the Kb (Cavia porcellus) of the same compound?
Answer: 2 nM

Question: And the Kb (Cavia porcellus; read-out: pA2 (converted))?
Answer: 2 nM

Question: For CN1CC2CC(OC(=O)C(C)(c3ccccc3)c3ccccc3)CC1C2 (stereo not drawn) [AZAPROPHEN], which IC50 (Rattus norvegicus [1]) is on record?
Answer: 0.068 nM

Question: And the I50 (Rattus norvegicus [2])?
Answer: 1.9e-05 M/kg

Question: And the Ki [3]?
Answer: 0.27 nM

Question: With CCN(CC)CCOC(=O)C(C)(c1ccccc1)c1ccccc1 [APROFENE] as the compound, how does the IC50 (Rattus norvegicus [1]) read?
Answer: 11 nM

Question: What about the Ki [3] of the same compound?
Answer: 23 nM

Question: And the Kb (Cavia porcellus)?
Answer: 3.1 nM

Question: What about the Kb (Cavia porcellus; read-out: pA2 (converted)) of the same compound?
Answer: 3.16 nM

Question: With CN1CCN(CC(=O)N2c3ccccc3C(=O)Nc3cccnc32)CC1 [PIRENZEPINE] as the compound, how does the IC50 (Rattus norvegicus [1]) read?
Answer: 2800 nM

Question: And the Kb (Cavia porcellus)?
Answer: 50000 nM

Question: And the Kb (Cavia porcellus; read-out: pA2 (converted))?
Answer: 50100 nM

Question: For CCN(CC)CCOC(=O)C(c1ccccc1)c1ccccc1 [ADIPHENINE], which IC50 (Rattus norvegicus [1]) is on record?
Answer: 350 nM

Question: What about the Kb (Cavia porcellus) of the same compound?
Answer: 92 nM

Question: And the Kb (Cavia porcellus; read-out: pA2 (converted))?
Answer: 79.4 nM

Reference: ChEMBL document CHEMBL1123735 (J Med Chem, 1987)
